According to ChEMBL document CHEMBL4334499, “SAR Exploration of Tight-Binding Inhibitors of Influenza Virus PA Endonuclease” (J Med Chem, 2019):
Activity calls are given as the source filed them. The calls are words filed in the database; no cut-off is given here.

How the values were obtained:
[1] = target: Polymerase acidic protein (Influenza A virus (A/Puerto Rico/8/1934(H1N1)), UniProt P03433); experiment: Inhibition of Influenza A virus RNA-dependent RNA polymerase PA N-terminal endonuclease using [6-FAM]AATCGCAGGCAGCACTC[TAM] substrate and measured over 45 mins by fluorescence based assay
[2] = target: Polymerase acidic protein (Influenza A virus (A/Puerto Rico/8/1934(H1N1))) (UniProt P03433)
[3] = (§1) Selectivity index, ratio of CC50 for cytotoxicity in MDCK cells assessed as reduction in cell viability incubated for 12 hrs by MTT assay to EC50 for antiviral activity against Influenza A virus (A/California/04/2009(H1N1)) ATCC VR-1737 infected in MDCK cells assessed as reduction in virus-induced cytopathic effect incubated for 48 hrs by Cell-titer-Glo luminescence assay; assay type: toxicity, cell-based; settings: dog, read-out: Ratio CC50/EC50
[4] = as §1, with “cytotoxicity in mouse NIH/3T3 cells assessed” for “cytotoxicity in MDCK cells assessed”; assay type: toxicity, cell-based; settings: read-out: Ratio CC50/EC50
[5] = Cytotoxicity in MDCK cells assessed as reduction in cell viability incubated for 12 hrs by MTT assay; assay type: cell-based, Canis lupus familiaris; settings: dog
[6] = target: Carbonic anhydrase 2 (Homo sapiens) (UniProt P00918); experiment: Inhibition of recombinant human CA2 expressed in Escherichia coli BL21 at 200 uM incubated for 15 mins using p-Nitrophenyl acetate substrate
[7] = target: Methionine aminopeptidase 2 (Homo sapiens) (UniProt P50579); experiment: Inhibition of recombinant human MetAP2 at 200 uM using Met-AMC as fluorogenic substrate by fluorescence assay
[8] = Antiviral activity against Influenza A virus (A/California/04/2009(H1N1)) ATCC VR-1737 infected in MDCK cells assessed as reduction in virus-induced cytopathic effect incubated for 48 hrs by Cell-titer-Glo luminescence assay; assay type: functional, cell-based; settings: ATCC VR-1737, MDCK
Method in brief: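 MDCK cells at 80% confluence were exposed to virus plus a range of inhibitor concentrations for 48 h at 37 °C, 5% CO2. CPE and cell viability were then read by CellTiter-Glo luminescence.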

[9] = target: T1, Arginase-1 (Homo sapiens) (UniProt P05089); experiment: Inhibition of human Arg1 at 200 uM using thio-arginine substrate incubated for 30 mins by Ellman's reagent based assay
T1 sequence (whole entry): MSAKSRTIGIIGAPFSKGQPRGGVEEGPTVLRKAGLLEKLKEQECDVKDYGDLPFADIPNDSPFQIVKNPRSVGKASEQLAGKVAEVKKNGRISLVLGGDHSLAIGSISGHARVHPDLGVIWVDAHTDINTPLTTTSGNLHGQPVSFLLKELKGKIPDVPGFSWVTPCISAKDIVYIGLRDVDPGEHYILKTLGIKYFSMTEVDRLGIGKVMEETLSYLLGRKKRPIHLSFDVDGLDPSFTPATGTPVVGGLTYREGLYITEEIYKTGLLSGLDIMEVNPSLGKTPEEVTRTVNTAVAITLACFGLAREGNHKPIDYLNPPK

[10] = Cytotoxicity in mouse NIH/3T3 cells assessed as reduction in cell viability incubated for 12 hrs by MTT assay; assay type: cell-based, NIH3T3
[11] = target: Macrophage metalloelastase (Homo sapiens) (UniProt P39900); experiment: Inhibition of human recombinant MMP12 at 200 uM incubated for 15 mins using OmniMMP fluorogenic substrate by fluorescence based assay
Macrophage metalloelastase (Homo sapiens), sequence (P39900 106-470 limits assumed): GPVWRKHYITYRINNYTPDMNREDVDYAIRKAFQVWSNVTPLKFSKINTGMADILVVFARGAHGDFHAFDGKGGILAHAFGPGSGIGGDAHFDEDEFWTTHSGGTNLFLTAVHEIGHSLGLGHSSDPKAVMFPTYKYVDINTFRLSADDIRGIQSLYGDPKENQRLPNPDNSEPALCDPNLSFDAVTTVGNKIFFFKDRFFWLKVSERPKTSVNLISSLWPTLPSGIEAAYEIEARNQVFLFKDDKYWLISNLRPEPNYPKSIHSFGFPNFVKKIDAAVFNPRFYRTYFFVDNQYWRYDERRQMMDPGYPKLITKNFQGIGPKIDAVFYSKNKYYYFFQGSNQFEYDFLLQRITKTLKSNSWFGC

Methionine aminopeptidase 2 (Homo sapiens), sequence (P50579 2-478 limits assumed): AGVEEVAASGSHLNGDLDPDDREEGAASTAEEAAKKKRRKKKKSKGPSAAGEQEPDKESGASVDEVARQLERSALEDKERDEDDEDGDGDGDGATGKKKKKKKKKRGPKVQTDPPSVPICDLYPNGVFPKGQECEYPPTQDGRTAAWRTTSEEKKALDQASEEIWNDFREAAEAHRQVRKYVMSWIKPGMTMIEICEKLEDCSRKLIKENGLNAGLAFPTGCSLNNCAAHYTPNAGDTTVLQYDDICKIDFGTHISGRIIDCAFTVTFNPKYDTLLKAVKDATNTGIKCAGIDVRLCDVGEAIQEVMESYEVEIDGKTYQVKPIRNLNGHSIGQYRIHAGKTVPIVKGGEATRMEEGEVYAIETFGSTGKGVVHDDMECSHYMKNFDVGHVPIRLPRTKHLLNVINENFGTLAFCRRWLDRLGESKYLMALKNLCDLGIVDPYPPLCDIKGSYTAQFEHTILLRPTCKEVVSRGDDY

Compound	IC50 ([1]; read-out: IC50)	ΔTm [2]	IC50 ([1]; read-out: pIC50 (converted))	further results
Cc1cccc(-c2cc(=O)c(O)c(C(=O)O)[nH]2)c1	4.8 nM	10.7 °C	–	–
CCc1ccccc1-c1cc(=O)c(O)c(C(=O)O)[nH]1	< 2 nM	13.1 °C	< 2 nM	–
O=C(O)c1[nH]c(-c2ccc(Oc3ccccc3)cc2)cc(=O)c1O	25 nM	8.1 °C	–	–
O=C(O)c1[nH]c(-c2ccc(-c3nnn[nH]3)cc2C(F)(F)F)cc(=O)c1O	47 nM	17.8 °C	0.0501 nM	selectivity ratio at 12 h [3]: 35 to 75; selectivity ratio at 12 h [4]: 35 to 75; CC50 at 12 h [5]: > 800000 nM; inhibition [6]: inactive; inhibition [7]: inactive; EC50 [8]: 11500 nM; inhibition [9]: inactive; CC50 at 12 h [10]: > 800000 nM; inhibition [11]: inactive
O=C(O)c1[nH]c(-c2cccc(Oc3ccccc3)c2)cc(=O)c1O	14 nM	9 °C	–	–
Cc1ccccc1-c1cc(=O)c(O)c(C(=O)O)[nH]1	–	13.2 °C	–	–
O=C(O)c1[nH]c(-c2ccccc2C(F)(F)F)cc(=O)c1O	< 2 nM	13.3 °C	< 2 nM	selectivity ratio at 12 h [3]: 35 to 75; selectivity ratio at 12 h [4]: 35 to 75; CC50 at 12 h [5]: > 800000 nM; EC50 [8]: 10400 nM; CC50 at 12 h [10]: > 800000 nM
O=C1c2c(O)c(=O)ccn2N([C@@H]2c3ccccc3SCc3c2ccc(F)c3F)[C@@H]2COCCN12 [BALOXAVIR]	–	–	–	CC50 at 12 h [5]: 20000 nM; EC50 [8]: 2200 nM; CC50 at 12 h [10]: > 800000 nM
CC(C)c1ccccc1-c1cc(=O)c(O)c(C(=O)O)[nH]1	3.2 nM	11.6 °C	–	–
Cc1cc(C(=O)O)ccc1-c1cc(=O)c(O)c(C(=O)O)[nH]1	230 nM	15.3 °C	0.251 nM	–
Cc1cc(-c2noc(=O)[nH]2)ccc1-c1cc(=O)c(O)c(C(=O)O)[nH]1	120 nM	16.3 °C	0.126 nM	inhibition [6]: inactive; inhibition [7]: inactive; inhibition [9]: inactive; inhibition [11]: inactive
Cc1cc(=O)c(O)c(C(=O)O)[nH]1	–	11.1 °C	–	–
O=C(O)c1[nH]c(-c2cccc(-c3nnn[nH]3)c2)cc(=O)c1O	< 2 nM	12.9 °C	< 2 nM	–
O=C(O)c1[nH]c(-c2ccc(-c3nnn[nH]3)cc2)cc(=O)c1O	< 2 nM	14.1 °C	< 2 nM	selectivity ratio at 12 h [3]: > 100; selectivity ratio at 12 h [4]: > 100; CC50 at 12 h [5]: > 800000 nM; EC50 [8]: 7700 nM; CC50 at 12 h [10]: > 800000 nM
CC(C)c1cccc(-c2cc(=O)c(O)c(C(=O)O)[nH]2)c1	6.3 nM	10.1 °C	–	–
O=C(O)/C(O)=C/C(=O)C1(Cc2ccc(Cl)cc2)CCN(Cc2ccccc2)CC1	–	–	–	selectivity ratio at 12 h [3]: 35 to 75; selectivity ratio at 12 h [4]: 35 to 75; CC50 at 12 h [5]: > 800000 nM; EC50 [8]: 7400 nM; CC50 at 12 h [10]: > 800000 nM
O=C(O)c1ccc(-c2cc(=O)c(O)c(C(=O)O)[nH]2)cc1	< 2 nM	11.9 °C	< 2 nM	–
O=C(O)c1[nH]c(-c2ccccc2Oc2ccccc2)cc(=O)c1O	6 nM	10.4 °C	–	–
O=C(O)c1[nH]c(-c2ccccc2)cc(=O)c1O	5.6 nM	8.5 °C	–	–
COc1ccccc1-c1cc(=O)c(O)c(C(=O)O)[nH]1	2.3 nM	11.9 °C	–	–
Cc1cc(-c2nnn[nH]2)ccc1-c1cc(=O)c(O)c(C(=O)O)[nH]1	110 nM	16.5 °C	0.1 nM	selectivity ratio at 12 h [3]: 35 to 75; selectivity ratio at 12 h [4]: 35 to 75; CC50 at 12 h [5]: > 800000 nM; inhibition [6]: inactive; inhibition [7]: 44%; EC50 [8]: 21300 nM; inhibition [9]: inactive; CC50 at 12 h [10]: > 800000 nM; inhibition [11]: inactive
O=C(O)c1cccc(-c2cc(=O)c(O)c(C(=O)O)[nH]2)c1	2.3 nM	11.7 °C	–	–
CSc1ccccc1-c1cc(=O)c(O)c(C(=O)O)[nH]1	3.2 nM	11.8 °C	–	–
Cc1ccc(-c2cc(=O)c(O)c(C(=O)O)[nH]2)cc1	7.2 nM	10.3 °C	–	–
